Among the data in ChEMBL document CHEMBL3751829, “Synthesis and biological evaluation of 3-tetrazolo steroidal analogs: Novel class of 5α-reductase inhibitors” (Bioorg Med Chem, 2016) are Activity, inhibition and IC50 values, retold here.

The subject of data set [1] is Rattus norvegicus. Kind of data set: Increase in body weight gain in male wistar rat at 5ml/kg, po qd measured on 15th day after 24 hrs of last dose (Rvb=9.412+/-1.632g%). In kind it is ADME, organism-based. To be noted: in vivo.
The test system of data set [2] is Rattus norvegicus. Kind of data set: Decrease in epididymis organ weight in male wistar rat at 5ml/kg, po qd measured on 15th day after 24 hrs of last dose. The format is functional. Also on record: scale not given: the % may be the effect or the level left.
The test system of data set [3] is Rattus norvegicus. Kind of data set: Effect on organ weight in male wistar rat assessed as liver tissue weight per 100g at 5ml/kg, po qd measured on 15th day after 24 hrs of last dose (Rvb=2.994+/- 0.254 g/100g). In kind it is ADME, organism-based. The note with it: in vivo.
Data set [4] deals with Rattus norvegicus. The experiment in a line: Toxicity in male wistar rat assessed induction of mortality at 5ml/kg, po qd measured on 15th day after 24 hrs of last dose. To be noted: in vivo. In kind it is organism-based. Summed up: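 Mature male Wistar rats, groups of 5, standard diet. Compounds suspended in 0.50% CMC sodium given orally at 5 ml/kg once daily for 14 days; controls received vehicle only. Animals weighed and killed under ether on day 15, 24 h after last dose.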

In data set [5] the test system is Rattus norvegicus. The experiment in a line: Effect on organ weight in male wistar rat assessed as dorsal prostate tissue weight per 100g at 5ml/kg, po qd measured on 15th day after 24 hrs of last dose (Rvb=50.325+/-7.519 mg/100g). The format is functional, Prostate gland.
The subject of data set [6] is Rattus norvegicus. The experiment in a line: Decrease in dorsal prostate organ weight in male wistar rat at 5ml/kg, po qd measured on 15th day after 24 hrs of last dose. The format is functional, Prostate gland. Also on record: scale not given: the % may be the effect or the level left.
Data set [7] addresses T1, 3-oxo-5-alpha-steroid 4-dehydrogenase 1 (Homo sapiens) (UniProt P18405).
T1 sequence (whole entry): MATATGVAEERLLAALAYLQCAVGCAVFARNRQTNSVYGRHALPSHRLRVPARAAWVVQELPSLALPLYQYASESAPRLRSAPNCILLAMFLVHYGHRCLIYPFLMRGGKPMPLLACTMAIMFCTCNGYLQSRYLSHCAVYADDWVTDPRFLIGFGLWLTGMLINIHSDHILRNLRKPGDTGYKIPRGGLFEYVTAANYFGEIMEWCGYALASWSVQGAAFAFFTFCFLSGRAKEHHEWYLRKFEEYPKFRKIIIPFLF
Kind of data set: Inhibition of human 5alpha-1 reductase expressed in HEK293 cells assessed as suppression of conversion of [3]androstenedione at 10 uM incubated for 30 mins by radioactivity-based HPLC analysis. The format is cell-based. In outline: (§1)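 Stably transfected HEK293 lines expressing 5AR-1 (HEK-I) or 5AR-2 (HEK-II) were sonicated in saccharose/Tris/EDTA buffer. The suspension was incubated at 37 °C for 30 min with 500 nM androstenedione solution plus [3H]androstenedione and an NADP/glucose/G6PDH regenerating system. Test compounds were added in 2% DMSO. The reaction was stopped with ether; steroids were extracted and analysed by radio-HPLC.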

Data set [8] deals with Rattus norvegicus. The experiment in a line: Effect on organ weight in male wistar rat assessed as vas deferens tissue weight per 100g at 5ml/kg, po qd measured on 15th day after 24 hrs of last dose (Rvb=67.613+/-3.248 mg/100g). In kind it is functional.
For data set [9], the target named is T2, 3-oxo-5-alpha-steroid 4-dehydrogenase 2 (Homo sapiens, UniProt P31213).
T2 sequence (P31213 whole entry): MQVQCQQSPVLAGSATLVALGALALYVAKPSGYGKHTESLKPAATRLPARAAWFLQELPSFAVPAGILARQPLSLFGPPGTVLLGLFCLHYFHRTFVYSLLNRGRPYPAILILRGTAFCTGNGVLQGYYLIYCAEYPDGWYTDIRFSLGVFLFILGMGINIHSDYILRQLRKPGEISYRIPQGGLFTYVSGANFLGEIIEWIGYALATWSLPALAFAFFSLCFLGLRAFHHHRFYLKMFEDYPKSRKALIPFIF
The experiment in a line: Inhibition of human 5alpha-2 reductase expressed in HEK293 cells assessed as suppression of conversion of [3]androstenedione incubated for 30 mins by radioactivity-based HPLC analysis. The format is cell-based. Summed up: as §1

Data set [10] has as its target T1, 3-oxo-5-alpha-steroid 4-dehydrogenase 1 (Homo sapiens). The experiment in a line: Inhibition of human 5alpha-1 reductase expressed in HEK293 cells assessed as suppression of conversion of [3]androstenedione at 2 uM incubated for 30 mins by radioactivity-based HPLC analysis. The format is cell-based. Summed up:
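Lysates of stably transfected HEK293 cells (80% confluent cells sonicated in 300 mM saccharose, 5 mM Tris–HCl, 0.1 mM EDTA). Master mix: Tris buffer, androstenedione (500 nM solution) plus tracer [3H]androstenedione, NADP/glucose/glucose-6-P-dehydrogenase regenerating system; compound added in 2% DMSO. Cell suspension mixed 1:1 with master mix, 37 °C for 30 min. Stopped with ether; steroids extracted, dried, taken up in methanol, radio-HPLC.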

Data set [11] relates to Rattus norvegicus. Kind of data set: Effect on organ weight in male wistar rat assessed as ventral prostate tissue weight per 100g at 5ml/kg, po qd measured on 15th day after 24 hrs of last dose (Rvb=59.494+/- 4.733 mg/100g). The format is functional, Prostate gland.
A short description of data set [12]: Cytotoxicity against human DU145 cells by rapid colorimetric assay. The format is functional, cell-based, DU-145. Summed up:
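Antiproliferative test on DU-145 cells using the Mosmann method. Seven concentrations were tested in culture medium.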

Data set [13] has as its system Rattus norvegicus. Kind of data set: Effect on organ weight in male wistar rat assessed as seminal vesicles tissue weight per 100g at 5ml/kg, po qd measured on 15th day after 24 hrs of last dose (Rvb=175.439+/-12.833 mg/100g). In kind it is ADME, organism-based. The note with it: in vivo.
In data set [14] the test system is Rattus norvegicus. The experiment in a line: Decrease in vas deferens organ weight in male wistar rat at 5ml/kg, po qd measured on 15th day after 24 hrs of last dose. More on the design: scale not given: the % may be the effect or the level left. In kind it is functional.
The subject of data set [15] is Rattus norvegicus. Kind of data set: Effect on organ weight in male wistar rat assessed as epididymis tissue weight per 100g at 5ml/kg, po qd measured on 15th day after 24 hrs of last dose (Rvb=187.356+/- 5.961 mg/100g). In kind it is functional.
Data set [16] deals with Rattus norvegicus. The experiment in a line: Decrease in ventral prostate organ weight in male wistar rat at 5ml/kg, po qd measured on 15th day after 24 hrs of last dose. More on the design: scale not given: the % may be the effect or the level left. The format is functional, Prostate gland.
Data set [17] addresses T3, 3-oxo-5-alpha-steroid 4-dehydrogenase 2 (Homo sapiens) (UniProt P31213).
T3 sequence (whole entry): T2 sequence (P31213 whole entry)
Kind of data set: Inhibition of human 5alpha-2 reductase expressed in HEK293 cells assessed as suppression of conversion of [3]androstenedione at 2 uM incubated for 30 mins by radioactivity-based HPLC analysis. The format is cell-based. In outline: as §1

Data set [18] concerns Rattus norvegicus. Kind of data set: Effect on organ weight in male wistar rat assessed testis tissue weight per 100g at 5ml/kg, po qd measured on 15th day after 24 hrs of last dose (Rvb=1054.099+/- 55.648 mg/100g). In kind it is ADME, organism-based. The note with it: in vivo.
Data set [19] has as its system Rattus norvegicus. Kind of data set: Effect on organ weight in male wistar rat assessed as adrenal tissue weight per 100g at 5ml/kg, po qd measured on 15th day after 24 hrs of last dose (Rvb=14.762 +/-0.600 mg/100g). To be noted: in vivo. In kind it is ADME, organism-based.
For data set [20], the target named is T3, 3-oxo-5-alpha-steroid 4-dehydrogenase 2 (Homo sapiens). The experiment in a line: Inhibition of human 5alpha-2 reductase expressed in HEK293 cells assessed as suppression of conversion of [3]androstenedione at 10 uM incubated for 30 mins by radioactivity-based HPLC analysis. The format is cell-based. Summed up: as §1
Data set [21] addresses T4, 3-oxo-5-alpha-steroid 4-dehydrogenase 1 (Homo sapiens, UniProt P18405).
T4 sequence (P18405 whole entry): T1 sequence (whole entry)
The experiment in a line: Inhibition of human 5alpha-1 reductase expressed in HEK293 cells assessed as suppression of conversion of [3]androstenedione incubated for 30 mins by radioactivity-based HPLC analysis. The format is cell-based. In outline: as §1

What is called inhibition is the percentage by which the read-out fell short of the control. As usually defined, the IC50 is the concentration that inhibits the measured activity by half. In the case of `C[C@]12CCC(c3nnn[nH]3)=CC1=CC[C@@H]1[C@@H]2CC[C@]2(C)C(=O)CC[C@@H]12`, the Activity with Rattus norvegicus [1] is 18.382 g%; in the data set with Rattus norvegicus [2] it was 36.25%; in the data set on Rattus norvegicus [3] it was 3.257 g; with Rattus norvegicus [4] it was “Non-toxic”; in the data set on Rattus norvegicus [5] it was 42.651 mg; in the data set with Rattus norvegicus [6] it was 15.25%. Moreover, the Activity was found to be 27.646 mg with Rattus norvegicus [8]; 38.551 mg in the data set on Rattus norvegicus [11]; 95.251 mg in the data set on Rattus norvegicus [13]; 59.11% with Rattus norvegicus [14]; 119.445 mg with Rattus norvegicus [15]; 35.2% in the data set with Rattus norvegicus [16]. For the same compound, the values for the Activity in the data set with Rattus norvegicus [18] and with Rattus norvegicus [19] were 1090.046 mg and 17.986 mg, respectively. The inhibition in data set [7] turned out to be 81.1%; in data set [10] it was 38.7%; in [17] it was 100%; in data set [20] it was 100%. Besides, the IC50 in data set [9] was 0.0838 µM; in data set [12] (du-145) it was “Not Active”.

Consider `CC(=O)C1CC[C@H]2[C@@H]3CC=C4C=C(c5nnn[nH]5)CC[C@]4(C)[C@H]3CC[C@]12C` (stereo not given in full), for which the Activity is 8.328 g% in the data set with Rattus norvegicus [1]; 31.76% in the data set on Rattus norvegicus [2]; 3.649 g in the data set with Rattus norvegicus [3]; “Non-toxic” in the data set on Rattus norvegicus [4]; 41.379 mg with Rattus norvegicus [5]; 17.78% in the data set on Rattus norvegicus [6]. Also, the Activity is on record as 29.009 mg with Rattus norvegicus [8]; 38.433 mg in the data set on Rattus norvegicus [11]; 78.265 mg in the data set with Rattus norvegicus [13]; 57.1% with Rattus norvegicus [14]; 127.85 mg in the data set on Rattus norvegicus [15]; 35.4% in the data set with Rattus norvegicus [16]. The Activity turned out to be 844.538 mg in the data set on Rattus norvegicus [18] and 17.762 mg in the data set on Rattus norvegicus [19]. For the same compound, the inhibition in [7] is 95%; in [10], 82.6%; in [17], 100%; in data set [20], 100%. Besides, the half-inhibitory concentration (IC50) in data set [9] is 0.0156 µM; in data set [12] (du-145), “Not Active”; in data set [21], 0.547 µM.

Consider `C[C@]12CC[C@H]3[C@@H](CC=C4C=C(c5nnn[nH]5)CC[C@@H]43)[C@@H]1CCC2=O`, for which the Activity in the data set with Rattus norvegicus [1] is reported as 21.51 g%; in the data set on Rattus norvegicus [2], 3.44%; in the data set on Rattus norvegicus [3], 3.457 g; in the data set on Rattus norvegicus [4] it was “Non-toxic”; in the data set with Rattus norvegicus [5], 46.695 mg; in the data set on Rattus norvegicus [6], 7.21%. Besides, the Activity came to 59.232 mg with Rattus norvegicus [8]; 56.124 mg with Rattus norvegicus [11]; 188.757 mg with Rattus norvegicus [13]; 12.4% with Rattus norvegicus [14]; 180.908 mg with Rattus norvegicus [15]; 5.66% with Rattus norvegicus [16]. Moreover, the figures for the Activity with Rattus norvegicus [18] and in the data set with Rattus norvegicus [19] were 1350.787 mg and 19.76 mg, respectively. Moreover, the inhibition in data set [7] stood at 79.7%; in data set [10], 36.2%; in [17] it was 60.6%; in data set [20], 79.7%. For the same compound, in [12] (Homo sapiens, DU-145, read-out: IC50), the IC50 turned out to be 536 µM.
